The test system of assay [1] is Enterovirus C. Put plainly: Incorporation of Poliovirus RNA dependent RNA polymerase into sym/sub-C primer. Put shortly: (§1)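 NTP was 10–250 µM; reactions ran 2 min at 30 °C and were quenched with EDTA. Products were resolved by 20% denaturing PAGE. Initial rates came from the elongated fraction, and kcat and KM from Lineweaver–Burk plots (mean ± SD, n = 3).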
In assay [2] the test system is Enterovirus C. Description: Incorporation of Poliovirus RNA dependent RNA polymerase into sym/sub-U primer. Put shortly: as §1
Assay [3] has as its system Enterovirus C. Description: Antiviral activity against poliovirus infected HeLa S3 cells assessed as plaque formation at 0.5 mM relative to control. The class given is functional. Put shortly:
(§2)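 HeLa S3 cells (DMEM/F-12, 2% dialyzed FBS) were pretreated with nucleoside for 1 h at 37 °C in 1% DMSO final. Cells were infected with poliovirus (1 × 10⁶ PFU in PBS) for 15 min at 23 °C, then kept 6 h at 37 °C with nucleoside. Cell-associated virus was released by three freeze–thaw cycles and titred by plaque assay on HeLa S3 (1% low-melting agarose overlay, 2 days, crystal violet). Titre is given as % of untreated control.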

Assay [4] relates to Enterovirus C. Put plainly: Ratio of kcat/Km of Poliovirus RNA dependent RNA polymerase incorporation into sym/sub-C primer relative to control. Set-up: unit not given here.
Assay [5] concerns Enterovirus C. Put plainly: Ratio of kcat/Km of Poliovirus RNA dependent RNA polymerase incorporation into sym/sub-U primer. On the set-up: unit not given here.
In assay [6] the test system is Enterovirus C. Put plainly: Antiviral activity against poliovirus infected HeLa S3 cells assessed as plaque formation at 2 mM. Type of assay: functional. Put shortly: as §2

For orientation: Km means the concentration of substrate that gives half-maximal velocity. The kcat is the number of substrate molecules converted per active site and unit of time at saturation.

With `Nc1ncnc2c1ncn2[C@@H]1O[C@H](COP(=O)(O)OP(=O)(O)OP(=O)(O)O)[C@@H](O)[C@H]1O`, in assay [1], the Km stood at 110 µM and the kcat was 0.82 10^-4/s.

Regarding `NC(=O)c1ncn([C@@H]2O[C@H](COP(=O)(O)OP(=O)(O)OP(=O)(O)O)[C@@H](O)[C@H]2O)n1`, in assay [2], the Michaelis constant (Km) was found to be 34 µM and the kcat is 3.7 10^-4/s. Also, in assay [1], the Km is 69 µM and the kcat was 5.8 10^-4/s.

Consider `NC(=O)c1nn([C@@H]2O[C@H](CO)[C@@H](O)[C@H]2O)cc1C#Cc1ccccc1`, for which the Activity in assay [3] is 122%.

Consider `NC(=O)c1nn([C@@H]2O[C@H](COP(=O)(O)OP(=O)(O)OP(=O)(O)O)[C@@H](O)[C@H]2O)cc1I`, for which the kcat/Km in assay [4] turned out to be 4.4; in assay [5] it was 20. In addition, the Km came to 24 µM in assay [2] and 40 µM in assay [1]. Moreover, the results for the kcat in assay [2] and in assay [1] were 4.7 10^-4/s and 1.8 10^-4/s, respectively.

On to `Nc1nc2c(ncn2[C@@H]2O[C@H](COP(=O)(O)OP(=O)(O)OP(=O)(O)O)[C@@H](O)[C@H]2O)c(=O)[nH]1`, for which, in assay [2], the Km was determined as 56 µM and the catalytic constant (kcat) was 5 10^-4/s.

As for `CC#Cc1cn([C@@H]2O[C@H](COP(=O)(O)OP(=O)(O)OP(=O)(O)O)[C@@H](O)[C@H]2O)nc1C(N)=O`, the kcat/Km worked out at 2.6 in assay [4] and 9.1 in assay [5]. The Michaelis-Menten constant (Km) in assay [2] turned out to be 35 µM; in assay [1], 51 µM. Further, the kcat is 3.1 10^-4/s in assay [2] and 1.3 10^-4/s in assay [1].

For the compound `CC#Cc1cn([C@@H]2O[C@H](CO)[C@@H](O)[C@H]2O)nc1C(N)=O`, the Activity in assay [6] turned out to be 57%; in assay [3], 94%.

On to `NC(=O)c1nn([C@@H]2O[C@H](CO)[C@@H](O)[C@H]2O)cc1I`, for which the Activity in assay [6] was 68%; in assay [3], 76%.

Turning to `NC(=O)c1ncn([C@@H]2O[C@H](CO)[C@@H](O)[C@H]2O)n1` [RIBAVIRIN], the Activity is 4% in assay [6] and 40% in assay [3].
